Data as given in ChEMBL document CHEMBL1649411, “Potent antitumor mimetics of annonaceous acetogenins embedded with an aromatic moiety in the left hydrocarbon chain part” (J Med Chem, 2011).

Legend:
A549 = assay: Cytotoxicity against human A549 cells after 72 hrs by MTT assay; assay type: functional; conditions: A549, 72 h
In short: (§1)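 Cells were grown in DMEM with penicillin-streptomycin, L-glutamine and 10% FBS, then seeded at 5 × 10³ cells/well. MTT (5 mg mL^-1 stock) was added for 4 h, then dissolved in DMSO. A570 was read against a 690 nm reference, with at least four replicates. Inhibition was calculated versus blank-corrected vehicle control, giving GI50.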

SGC-7901 = assay: Cytotoxicity against human SGC7901 cells after 72 hrs by MTT assay; assay type: functional; conditions: SGC-7901, 72 h; in short: as §1
MCF7 = assay: Cytotoxicity against human MCF7 cells after 72 hrs by MTT assay; assay type: functional; conditions: MCF7, 72 h; in short: as §1
[1] = Cytotoxicity against HLF after 72 hrs by MTT assay; assay type: cell-based; conditions: human, HLF cells; in short: as §1
HCT-116 = assay: Cytotoxicity against human HCT116 cells after 72 hrs by MTT assay; assay type: functional; conditions: HCT-116, 72 h
In short: (§2)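 Cells were maintained in F12/DMEM with penicillin-streptomycin, L-glutamine and 10% FBS, and plated at 5 × 10³ cells/well. Sixteen hours later, medium containing compound ([…]) or DMSO vehicle was added for 72 h. MTT (5 mg mL^-1 stock) was applied for 4 h and formazan dissolved in DMSO. Absorbance was read at 570/690 nm in at least quadruplicate. Growth inhibition versus blank-corrected controls gave GI50.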

HT-29 = assay: Cytotoxicity against human HT-29 cells after 72 hrs by MTT assay; assay type: functional; conditions: HT-29, 72 h; in short: as §2
[2] = Cytotoxicity against human BEAS2B cells after 72 hrs by MTT assay; assay type: cell-based, BEAS-2B; in short: as §1

Row | Compound | GI50 (A549) | GI50 (SGC-7901) | GI50 (MCF7) | GI50 at 72 h [1] | GI50 (HCT-116) | GI50 (HT-29) | GI50 at 72 h [2]
1 | C[C@H]1C=C(CCCCCCCC(O)CCCC[C@H](O)COCCOC[C@@H](O)CCCCC2CCCCC2)C(=O)O1 (stereo partly specified) | 4.5 µM | 0.75 µM | 1.8 µM | 5.5 µM | 1.6 µM | 5.4 µM | 61 µM
2 | COc1ccc2cc(CCC[C@H](O)COCCOC[C@@H](O)CCCCC(O)CCCCCCCC3=C[C@H](C)OC3=O)ccc2c1 (stereo partly specified) | 3.7 µM | 0.082 µM | 12.6 µM | 10 µM | 1.1 µM | 1.1 µM | > 100 µM
3 | COc1ccc(CCC[C@H](O)COCCOC[C@@H](O)CCCCC(O)CCCCCCCC2=C[C@H](C)OC2=O)cc1 (stereo partly specified) | 4.5 µM | 0.198 µM | 23.3 µM | 11.3 µM | 2.3 µM | 4.3 µM | > 100 µM
4 | C[C@H]1C=C(CCCCCCCC(O)CCCC[C@H](O)COCCOC[C@@H](O)CCCc2ccccc2)C(=O)O1 (stereo partly specified) | 0.773 µM | 0.275 µM | 0.84 µM | 7.4 µM | 0.394 µM | 1.1 µM | > 100 µM
5 | C[C@H]1C=C(CCCCCCCC(O)CCCC[C@H](O)COCCOC[C@@H](O)CCCc2cccc(O)c2)C(=O)O1 (stereo partly specified) | 6 µM | 1 µM | 24.5 µM | > 100 µM | 2.8 µM | 69 µM | > 100 µM
6 | CCCCCC[C@H](O)COCCOC[C@@H](O)CCCCC(O)CCCCCCCC1=C[C@H](C)OC1=O (stereo partly specified) | 10.8 µM | 2 µM | 5.8 µM | 11.1 µM | 4.2 µM | 19.4 µM | > 100 µM
7 | C[C@H]1C=C(CCCCCCCC(O)CCCC[C@H](O)COCCOC[C@@H](O)CCCc2ccc(-c3ccccc3)cc2)C(=O)O1 (stereo partly specified) | 0.177 µM | 0.02 µM | 0.154 µM | > 100 µM | 0.134 µM | 0.355 µM | > 100 µM
8 | CCCCCCCCCC[C@H](O)COCCOC[C@@H](O)CCCCCCCCCCCCC1=C[C@H](C)OC1=O | 0.305 µM | 0.065 µM | 0.276 µM | 20.9 µM | 0.113 µM | 0.291 µM | 120 µM
